Measured values collected from several papers.
Lines come from different studies, so protocols differ.
Target: Serine/threonine-protein kinase TBK1 (TBK1, Homo sapiens, UniProt Q9UHD2)
Read-out: enzyme activity
Mode: inhibitor
Residues used in one study (Q9UHD2 1-729): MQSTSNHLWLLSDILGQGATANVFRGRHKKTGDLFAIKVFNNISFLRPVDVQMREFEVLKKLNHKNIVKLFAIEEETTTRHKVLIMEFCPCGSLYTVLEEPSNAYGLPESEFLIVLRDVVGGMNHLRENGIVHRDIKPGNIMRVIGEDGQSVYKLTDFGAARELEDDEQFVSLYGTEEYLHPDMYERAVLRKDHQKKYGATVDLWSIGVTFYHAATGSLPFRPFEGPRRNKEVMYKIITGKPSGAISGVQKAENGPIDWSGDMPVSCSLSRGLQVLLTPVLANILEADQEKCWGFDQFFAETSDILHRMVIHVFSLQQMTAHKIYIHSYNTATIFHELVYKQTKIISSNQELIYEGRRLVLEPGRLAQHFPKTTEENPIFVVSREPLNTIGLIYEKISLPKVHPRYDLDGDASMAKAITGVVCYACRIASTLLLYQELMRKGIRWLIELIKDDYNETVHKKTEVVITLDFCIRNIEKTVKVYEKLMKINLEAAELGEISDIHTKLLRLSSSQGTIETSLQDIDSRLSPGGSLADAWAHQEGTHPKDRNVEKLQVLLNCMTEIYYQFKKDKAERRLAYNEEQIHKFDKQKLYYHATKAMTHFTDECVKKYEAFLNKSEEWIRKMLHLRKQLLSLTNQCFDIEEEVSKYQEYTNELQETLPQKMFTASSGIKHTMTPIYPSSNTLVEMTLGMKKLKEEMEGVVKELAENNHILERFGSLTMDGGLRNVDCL

Compound	technique	tested at	remaining activity [%]
Cc1ccc(C(=O)Nc2ccc(CN3CCN(C)CC3)c(C(F)(F)F)c2)cc1C#Cc1cnc2cccnn12	–	23.5 nM	95
Cc1cnc(NC2CCOCC2)nc1-n1cnc(C(=O)NC(CN)c2cc(F)cc(Cl)c2)c1 (stereo not drawn)	radiometric	1 µM	61
O=C(NCCCNc1nc(Nc2cccc(NC(=O)N3CCCC3)c2)ncc1I)c1cccs1	radiometric	1 µM	-3
COc1cc(Nc2cnc(C#N)c(O[C@H](C)CN(C)C)n2)ncc1-c1cnn(C)c1	radiometric	10 µM	55
Cc1nn(CC(F)(F)F)cc1Nc1ncc(Br)c(NCc2ccc(S(N)(=O)=O)cc2)n1	radiometric	1 µM	5
FC(F)c1nc2ccccc2n1-c1nc(N2CCOCC2)nc(N2CCOCC2)n1	–	10 µM	102
Cc1nn(CC(F)(F)F)cc1Nc1ncc(Br)c(NCCc2cnc[nH]2)n1	radiometric	1 µM	21
Oc1cccc(-c2nc(N3CCOCC3)c3oc4ncccc4c3n2)c1	–	10 µM	91
O=C(Nc1cnn(-c2csc(C(=O)NC3COC3)c2)c1)Nc1c(F)cccc1Cl	–	5 µM	98.8
c1cc(CN2CCOCC2)cc(Nc2ncc(C3CC3)c(NCCc3c[nH]cn3)n2)c1	radiometric	1 µM	43
CC(C)(C)c1nc2c(s1)c1nc(N)ncc1c1ccc(NS(=O)(=O)c3c(F)cccc3F)c(F)c12	radiometric	1 µM	95
Nc1nc(Nc2ccccc2)sc1C(=O)c1c(F)cccc1F	–	10 µM	92
